Test results taken from ChEMBL document CHEMBL3580607, “Anti-parasitic Guanidine and Pyrimidine Alkaloids from the Marine Sponge Monanchora arbuscula” (J Nat Prod, 2015).
Converted amounts (≈) assume the structure as drawn. The source made the active and inactive calls. No cut-off for these calls is given here.

Experiments:
Trypanosoma cruzi [1] = assay: Antitrypanosomal activity against trypomastigote stage of Trypanosoma cruzi Y assessed as inhibition of cell viability after 24 hrs by MTT assay; format: functional, organism-based
How it was run: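 T. cruzi Y-strain trypomastigotes incubated with alkaloids for 24 h; viability by MTT. Benznidazole as standard drug control. IC50 from sigmoidal dose–response curves, mean and standard deviation of replicates from at least two independent assays, 95% CI.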

Leishmania infantum [2] = assay: Antileishmanial activity against intracellular amastigote stage of Leishmania infantum MHOM/BR/1972/LD infected in BALB/c mouse peritoneal macrophages assessed as reduction of parasite burden after 120 hrs by Giemsa staining assay; format: functional, organism-based
How it was run: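 Peritoneal macrophages from BALB/c mice (collected in RPMI-1640 with 10% FBS, 37 °C, 5% CO2) infected with L. infantum amastigotes from spleens of infected hamsters, at a 1:10 macrophage:amastigote ratio. Compound exposure for 120 h, then Giemsa staining; infected macrophages counted out of 500 cells. Miltefosine as standard drug control.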

LLC-MK2 = assay: Cytotoxicity against rhesus monkey LLC-MK2 cells assessed as inhibition of cell viability after 48 hrs by MTT assay; format: cell-based; conditions: Macaca mulatta, LLC-MK2, 48 h
How it was run: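 LLC-MK2 rhesus monkey kidney cells seeded at 4 × 10^4 per well, exposed to alkaloids at up to 200 μM for 48 h; viability by MTT. IC50 from sigmoidal dose–response fits with 95% CI, replicates from at least two independent assays.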

Trypanosoma cruzi [3] = assay: Potency index, ratio of benznidazole IC50 to compound IC50 for trypomastigote stage of Trypanosoma cruzi Y; format: functional
Leishmania infantum [4] = assay: Antileishmanial activity against promastigote stage of Leishmania infantum MHOM/BR/1972/LD assessed as reduction of cell viability after 48 hrs by MTT assay; format: functional, organism-based
How it was run: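 L. infantum promastigotes exposed to alkaloids dissolved in DMSO, diluted in M-199 medium, highest concentration 156 μM, with internal controls; viability read by MTT after 48 h incubation. IC50 from sigmoidal dose–response curves, mean and standard deviation of replicates from at least two independent assays, with 95% CI.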

[5] = test system: Trypanosoma brucei brucei; assay: Antitrypanosomal activity against Trypanosoma brucei brucei GUTat 3.1 after 72 hrs by Alamar blue assay; format: functional, organism-based; conditions: GUTat 3.1, 72 h
A549 = assay: Cytotoxicity against human A549 cells; format: functional, cell-based
HeLa = assay: Cytotoxicity against human HeLa cells; format: functional, cell-based
MCF7 = assay: Cytotoxicity against human MCF7 cells; format: functional, cell-based
[6] = Cytotoxicity against human MCF10A cells; format: cell-based; conditions: mcf-10a
Leishmania donovani [7] = assay: Antileishmanial activity against promastigote stage Leishmania donovani assessed as growth inhibition after 72 hrs by Alamar blue assay; format: functional, organism-based
[8] = Selectivity index, ratio of IC50 for rhesus monkey LLC-MK2 cells to IC50 for trypomastigote stage of Trypanosoma cruzi Y; format: toxicity, cell-based; conditions: read-out: Ratio IC50
How it was run: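 The ratio divides the LLC-MK2 IC50 by the T. cruzi trypomastigote IC50. LLC-MK2 cells were seeded at 4 × 10^4/well, given compound up to 200 μM for 48 h, and read by MTT. Y-strain trypomastigotes were exposed for 24 h, with MTT read-out. IC50s come from sigmoidal dose–response fits (95% CI), using replicates from at least two independent assays.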

Leishmania infantum [9] = assay: Leishmanicidal activity against promastigote stage of Leishmania infantum MHOM/BR/1972/LD assessed as reduction of mitochondrial membrane potential at 2 uM measured after 60 mins by MitoTracker Red CM-H2XROS dye-based fluorimetric microplate reader analysis relative to control; format: functional; parameters: scale not given: the % may be the effect or the level left
How it was run: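 L. infantum promastigotes at 2 × 10^6/well exposed to 2 μM compound for 60 min, then MitoTracker Red CM-H2XROS (500 nM) added; fluorescence at excitation 540 nm / emission 595 nm. Controls: DMSO, compound alone, untreated parasites, medium without cells.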

Leishmania infantum [10] = assay: Leishmanicidal activity against promastigote stage of Leishmania infantum MHOM/BR/1972/LD assessed as increase in reactive oxygen species production at 2 uM measured after 60 mins by H2DCf-DA probe-based fluorimetric microplate reader analysis relative to control; format: functional
How it was run: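 Promastigotes (2 × 10^6/well) given 2 μM compound for 60 min, then H2DCf-DA (5 μM) for 15 min; fluorescence at 485/520 nm. Oligomycin (20 μM) as positive control; data normalized with oligomycin-treated parasites as 100% and untreated as 0%.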

Leishmania infantum [11] = assay: Antileishmanial activity against promastigote stage of Leishmania infantum MHOM/BR/1972/LD assessed as increase in membrane permeability at 2 uM measured at 60 mins by SYTOX green staining-based fluorimetric microplate reader analysis
Leishmania donovani [12] = assay: Antileishmanial activity against Leishmania donovani; format: functional, organism-based

| Compound | IC50 (Trypanosoma cruzi [1]) [µM] | Activity (Leishmania infantum [2]) | IC50 (LLC-MK2) [µM] | Ratio IC50 (Trypanosoma cruzi [3]) | IC50 (Leishmania infantum [4]) [µM] | IC50 (Leishmania donovani [7]) [µg/mL] | other results |
| --- | --- | --- | --- | --- | --- | --- | --- |
| CCCCCCC[C@@H]1C[C@@H]2CC[C@H]3[C@@H](C(=O)O[C@H](C)CCCCCCC[C@@H]4C[C@@H]5CC[C@@H]6C[C@H](C)N=C(N4)N65)[C@@H](C)N=C(N1)N23 | 5 | inactive | 10 | 54 | 4 |  |  |
| O=C(Cn1ccnc1[N+](=O)[O-])NCc1ccccc1 [BENZNIDAZOLE] | 441 |  | 477 |  |  |  |  |
| CC/C=C/CCC[C@@H]1C[C@@H]2CC[C@@H]3C[C@@H](CCCCCCC)NC(=[N+]32)N1.O=C([O-])C(F)(F)F |  |  |  |  |  |  | IC50 [5]: 0.24 µg/mL |
| CCCCCCCCCc1cc2n(c(=N)n1)CCC2 | 8 | inactive | 26 | 54 | 2 |  | Activity (A549): inactive; Activity (HeLa): inactive; Activity (MCF7): inactive; Activity [6]: Non-toxic |
| CCC1C=CCC[C@@]2(C[C@@H]3CC[C@@H]4[C@H](C(=O)OCCCCCCCCCCCCCCCC(=O)N(CCCN)C[C@@H](O)CCN)[C@]5(CCC[C@@H](C)O5)NC(=N2)N34)O1 (stereo partly specified) |  |  |  |  |  | 6.8 (≈ 8.49 µM) |  |
| CCCCCCCCCCCCCCCCOP(=O)([O-])OCC[N+](C)(C)C [MILTEFOSINE] |  |  | 122 |  | 16 |  |  |
| CCCCCCCC[C@@H]1C[C@@H]2CC[C@H]3[C@@H](C(=O)OC(C)CCCCCCC[C@@H]4C[C@@H]5CC[C@@H]6C[C@H](C)NC(=N4)N65)[C@@H](C)N=C(N1)N23 (stereo partly specified) [NORBATZELLADINE L] | 7 | inactive | 85 | 54 | 2 |  | selectivity ratio [8]: 12; Activity (Leishmania infantum [9]): 30%; Activity (Leishmania infantum [10]): 65%; Activity (Leishmania infantum [11]): 82% |
| CCCCCCCCC[C@@H]1C[C@@H]2CC[C@H]3[C@@H](C(=O)OC(C)CCCCCCC[C@@H]4C[C@@H]5CC[C@@H]6C[C@H](C)NC(=N4)N65)[C@@H](C)N=C(N1)N23 (stereo partly specified) [BATZELLADINE L] | 2 | inactive | 22 | 54 | 2 | 1.9 (≈ 2.91 µM) | selectivity ratio [8]: 7; Activity (Leishmania infantum [9]): 35%; Activity (Leishmania infantum [11]): 43% |
| CCCCCCC[C@H]1C[C@H]2CCC3=C(C(=O)OCCCCNC(=N)N)C(CCCCC)N=C(N1)N32 (stereo partly specified) |  |  |  |  |  | 5.5 (≈ 11.3 µM) |  |
| CCCCCCCCC[C@@H]1C[C@@H]2CC[C@H]3[C@@H](C(=O)OCCCCNC(=N)N)[C@@H](C)N=C(N1)N23 | 64 | inactive | 130 |  | 2 |  |  |
| CCCC[C@H]1c2nc(=N)[nH]c3c2[C@H](CC3)C[C@@H]1C |  |  |  |  |  |  | IC50 (Leishmania donovani [12]): 17 µg/mL (≈ 69.3 µM) |
| CCCCCCC[C@@H]1C[C@@H]2CCC3=C(C(=O)OCCCCCCC[C@@H]4C[C@@H]5CC[C@@H]6C[C@H](C)NC(=N4)N65)C(C)N=C(N1)N32 (stereo partly specified) |  |  |  |  |  | 8.5 (≈ 14.3 µM) |  |
| CCCCC[C@@H]1C[C@H]2CC[C@H]3C[C@@H](CCCCC)NC(=[N+]23)N1.O=C([O-])C(F)(F)F |  |  |  |  |  |  | IC50 [5]: 0.24 µg/mL |
